Measurements collected from several papers.

For CC(C)(O)c1cn(-c2ccc(-c3ccc(CO)c(S(C)(=O)=O)c3)cc2)c(Cc2ccccc2Cl)n1, the AUC was 13 µM·h (male C57BL/6 mouse, serum; oral, 10 mg/kg).
The AUC(0-t) of Cc1ccc2cncc(N3CCc4c(cc(Cn5ccnc5)cc4-c4cn(C)nc4C(F)(F)F)C3=O)c2c1 is reported as 3840 ng·h/mL (male CD-1 mouse, plasma; intravenous, 3 mg/kg).
The AUC(0-t) of COc1ccc(C(O)COc2ccc(-c3csc(-c4ccc(OCC(O)c5ccc(OC)c(OC)c5)cc4)n3)cc2)cc1OC (centres unmarked) is reported as 34000 ng·h/mL (C57BL/6 mouse, plasma; oral, 30 mg/kg).
For NC[C@@H]1O[C@H](O[C@H]2[C@@H](O)[C@H](O[C@@H]3[C@@H](O)[C@H](N)C[C@H](N)[C@H]3O[C@H]3O[C@H](CO)[C@@H](O)[C@H](O)[C@H]3N)O[C@@H]2CO)[C@H](N)[C@@H](O)[C@@H]1O, the AUC was 3400 ng·h/mL (male BALB/c mouse, plasma; oral, 500 mg/kg).
CNC(=O)[C@H](Cc1c[nH]cn1)NC(=O)CN(CCCc1ccccc1)CC(=O)OC gave an AUC of 1000 ng·h/mL (male C57BL/6 mouse, plasma; intraperitoneal, 30 mg/kg).
COc1ccc2nccc(N3CCc4c(cc(Cn5ccnc5)cc4-c4cn(C)nc4C(F)(F)F)C3=O)c2c1 has an AUC(0-t) of 1840 ng·h/mL (male CD-1 mouse, plasma; intravenous, 3 mg/kg).
CNC(=O)[C@H](Cc1c[nH]cn1)NC(=O)CN(CCCc1ccccc1)CC(=O)O gave an AUC of 3600 ng·h/mL (male C57BL/6 mouse, plasma; intraperitoneal, 30 mg/kg).
With CC1(C)c2nc(-c3ccc(F)cc3)c(Nc3ccc(F)cc3)n2CCN1C(=O)CN the AUC was 0.78 µM·h (mouse, plasma; oral, 2 mg/kg).
The AUC of CC[C@H](C)[C@@H]1NC(=O)[C@@](C)(NC(=O)[C@H](CCCNC(=N)N)NC(=O)[C@H](CC(C)C)NC(=O)[C@@H](NC(=O)[C@H](CCC(N)=O)NC(=O)[C@H](CC(C)C)NC(C)=O)[C@@H](C)O)CCCC=CCCC[C@@](C)(C(=O)N[C@@H](CC(C)C)C(=O)N[C@@H](Cc2ccc3ccccc3c2)C(N)=O)NC(=O)[C@H](CCCNC(=N)N)NC(=O)[C@H](CCC(N)=O)NC1=O is reported as 76 µM·h (male BALB/c mouse, plasma; intravenous, 5 mg/kg).
The AUC(0-inf) of Cc1nc(-c2cnc(NC(C)C)n(C)c2=O)ccc1Oc1ccnc(-c2cnn(C)c2)c1 is reported as 285000 ng·h/mL (female mouse, plasma; oral, 30 mg/kg, single dose).
CC(C)(C)c1ccc(O)c(CN(Cc2cc(C(C)(C)C)ccc2O)C2CCC(NC(N)=O)CC2)c1 (centres unmarked) has an AUC(0-inf) of 6620 ng·h/mL (male C57BL/6 mouse, plasma; oral, 10 mg/kg, single dose).
For CC(C)(O)c1cn(-c2ccc(-c3cc(F)c(CO)c(S(C)(=O)=O)c3)cc2)c(C(C)(C)c2cccc(F)c2Cl)n1, the AUC was 6.9 µM·h (male C57BL/6 mouse, serum; oral, 10 mg/kg).
CCc1cc(OC)c2nccc(N3CCc4c(cc(Cn5ccnc5)cc4-c4cn(C)nc4C(F)(F)F)C3=O)c2c1 gave an AUC(0-inf) of 3330 ng·h/mL (male CD-1 mouse, plasma; intravenous, 3 mg/kg).
The AUC of OC[C@H]1O[C@@H](c2ccc(Cl)c(Cc3ccc(O[C@H]4CCOC4)cc3)c2)[C@H](O)[C@@H](O)[C@@H]1O is reported as 741 ng·h/mL (CD-1 mouse, plasma; oral, 10 mg/kg).
